High-throughput results deposited in PubChem by several laboratories.
Shown are actives, neighbours in structure and some others; about 12% of the full set was active somewhere.
KCC2 mod: KCC2 cotransporter modulators, thallium flux, primary screen, cell-based, HEK293 KCC2, FluoZin-2 fluorescence, MLSMR. B-score of Tl+ flux slope (higher = more flux/activation; lower = inhibition) at 10 µM. hit rate 2.2% among 190,000. KCC2 cells, thallium flux FluoZin-2 fluorescence. Solute carrier family 12 member 5 (Homo sapiens), Q9H2X9;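 active = thallium flux slope and its plate-corrected score both differing from the plate sample mean at a set confidence after two filtering rounds, in either direction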;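 also: slope of fluorescence scaled to starting intensity during 10 to 20 s after thallium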
WT yeast gro inh: growth inhibition of WT strain, primary screen, mitochondrial fusion inhibitor project, WT and mutant strains, chemical genetic. mitochondrial fusion phenotypic screen. inhibition, % at 10 µM. hit rate 2.1% among 190,000. AID 1362, 2008; in the data active = inhibition above about 58%; tested in S. cerevisiae
Diaph act CS: compounds boosting diaphorase resazurin reduction – biochemical, uHTS, resorufin fluorescence, counter-screen for diaphorase-coupled primary assays, primary screen. Diaphorase/resazurin coupled assay, 16 min; stronger effect = higher value; 1 = vehicle wells, 0 = NADH-free wells. hit rate 0.005% among 190,000. activation factor at 20 µM;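 active = diaphorase activity raised at least twofold by the compound at 20 µM; inactive = activation factor below 2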
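System – purified diaphorase enzyme from Clostridium kluyveri · Input – enzyme 0.07 U/mL final · Also added – final NADH 0.114 mM, resazurin 0.1 mM · Measured by – fluorescence of resorufin, 544 nm excitation, 590 nm emission · Timing – 16 min enzyme reaction, ambient temperature · Measure – resorufin increase flagging diaphorase activators or reducers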
L major viab: Leishmania major promastigote growth inhibition, primary screen | AID 1063, 2008 | inhibition, % at 10 µM | hit rate 9% among 200,000 | Leishmania major promastigotes, resazurin fluorescence viability; in the data active = inhibition above about 50%;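 also: promastigotes grown with compound for 44 hours at 28 °C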
ROMK primary: ROMK potassium channel modulators, primary screen, cell-based, thallium flux, MLSMR library; ATP-sensitive inward rectifier potassium channel 1 (Homo sapiens), P48048; Tet-inducible ROMK, thallium flux fluorescence; actives lie on both sides; B-score at 10 µM; hit rate 2% among 130,000; AID 1918, 2009;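 active = signal ratio slope over the read window, or its plate-corrected B-score, at least 3 SD from the plate mean, either direction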;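 also: B-score of the F/F0 ratio slope over 7 to 12 s after thallium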
Target sequence (P48048 whole entry, looked up): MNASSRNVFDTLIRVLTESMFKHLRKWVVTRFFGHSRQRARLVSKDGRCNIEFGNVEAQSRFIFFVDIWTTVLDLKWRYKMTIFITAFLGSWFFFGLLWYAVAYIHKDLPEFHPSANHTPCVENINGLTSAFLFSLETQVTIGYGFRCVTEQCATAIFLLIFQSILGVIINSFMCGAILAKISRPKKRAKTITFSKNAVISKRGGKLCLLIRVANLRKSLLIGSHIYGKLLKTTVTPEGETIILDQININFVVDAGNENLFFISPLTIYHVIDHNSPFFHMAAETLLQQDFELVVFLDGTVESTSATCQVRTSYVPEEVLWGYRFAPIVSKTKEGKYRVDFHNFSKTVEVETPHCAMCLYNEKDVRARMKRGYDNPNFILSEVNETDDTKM
Diaph inh CS: diaphorase inhibitors and chemical oxidizers, primary screen, counter-screen for diaphorase-coupled primary assays, biochemical, uHTS, resorufin fluorescence; hit rate 0.69% among 190,000; diaphorase resazurin-to-resorufin fluorescence, NADH, 16 min; bacterial (C. kluyveri) enzyme, not human; inhibition, % at 20 µM;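 active = primary screen inhibition at 20 µM above a set limit, cut at about 50% in these data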;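 also: plate controls were DMSO with full reaction for no effect and wells lacking NADH for full effect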
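Assay system: diaphorase enzyme from Clostridium kluyveri. Quantity: enzyme working solution with 0.14 U/mL diaphorase. Schedule: reaction incubation of 16 min at room temperature. Technique: resorufin fluorescence, excitation 544 nm, emission 590 nm. Controls: No-NADH positive control and DMSO neutral control.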
Starred values were filed as active, the others as inactive; x = no result given.

SMILES	KCC2 mod	WT yeast gro inh	Diaph act CS	L major viab	ROMK primary	Diaph inh CS
O=C(/C=C/c1cccc(Cl)c1)c1nc2ccccc2[nH]1	0.00299	7.6	0.9	100.3*	-0.916	7.7
CC(=O)OCCCNc1cc(Sc2nc3ccccc3s2)c2nonc2c1[N+](=O)[O-]	0.471	96.5*	0.4	65.0*	x	62.5*
Cc1cc(=O)[nH]c(SC(C(=O)O)c2ccccc2)n1 (configuration not stated)	0.012	-20.4	0.8	72.9*	x	20.5
O=[N+]([O-])c1c(NCCCO)cc(SCc2ccco2)c2nonc12	-1.41	-2.8	0.3	15.1	-0.506	65.7*
COc1ccc(-c2cnnn2-c2ccc(NC(=O)c3ccc(S(=O)(=O)N4CCCCC4)cc3)cc2)cc1OC	-1.27	-7.7	0.9	96.1*	0.343	7.1
CN(C)c1ccc(N=Cc2ccco2)cc1	x	5.9	0.5	70.8*	x	47.7
O=C(Nc1cc(Cl)ccc1Cl)C1CC(=O)N(c2ccc(Br)cc2)C1 (configuration not stated)	0.344	10.0	1	-7.8	-0.0331	2.6
Cc1nc(NC(=O)c2ccco2)sc1-c1csc(Nc2ccc(Cl)cc2Cl)n1	0.722	70.9*	0.9	73.7*	x	8.9
CCOC(=O)c1c(NC(=O)CSc2nnc(-c3c[nH]c4ccccc34)n2CC)sc2c1CCCC2	-0.0902	7.1	0.9	55.2*	0.369	11.3
CCN(C(=S)Nc1ccccc1F)C1CCCCC1	x	5.7	0.9	1.6	-0.948	10.7
CN(/N=C/c1ccc(C(C)(C)C)cc1)C1=NCCN1	-0.589	4.8	1	56.3*	0.157	-0.7
CNc1nc(SCc2ccc(C)cc2)nc2c1CCCC2	x	66.9*	0.8	100.0*	x	17.5
O=S(=O)(c1ccc(F)cc1)N1CCC2(CC1)OCCO2	-0.0496	-21.1	1.1	-3.1	0.084	-12.9
COc1cccc(C2CC(c3c(-c4ccccc4)c4cc(Cl)ccc4[nH]c3=O)=NN2S(C)(=O)=O)c1OC (configuration not stated)	-0.403	2.2	1	99.9*	-0.765	0.6
CC(C)C(c1nnnn1C(C)(C)C)N1CCC(Cc2ccccc2)CC1 (configuration not stated)	0.0318	72.6*	1.1	11.5	-1.46	-10.0
O=C(NCCc1c[nH]c2ccccc12)C(=O)NCC(c1cccnc1)N1CCN(c2ccccc2)CC1 (configuration not stated)	0.123	-6.5	0.8	99.5*	-0.411	17.6
COc1ccc(CN2CCn3nc(C(=O)NC4CC4)cc3C2=O)cc1	-1.18	-0.4	1	5.9	1.42	-1.7
CCC1CCCCN1Cc1nc2c(c(=O)n(C)c(=O)n2C)n1CCC(C)C (configuration not stated)	-0.327	x	0.9	35.1	x	5.5
CCCCn1c(/C=C/c2ccco2)nc2ccccc21	-1.36	35.0	0.9	63.4*	x	6.7
Cc1sc(NC(=O)Cc2ccc3c(c2)OCO3)nc1-c1ccc2c(c1)CCN2C(=O)c1cccc(F)c1	-0.217	38.4	0.9	91.2*	-0.848	11.8
Cc1ccc(N(C(=O)CCC(=O)Nc2cc(C)on2)C(C(=O)NC2CCCC2)c2cccs2)cc1 (configuration not stated)	-0.0668	18.6	0.9	54.0*	-0.778	9.2
COc1ccccc1COCC(O)CN(Cc1ccco1)Cc1ccccc1O (configuration not stated)	-0.651	23.7	0.9	82.1*	-1.55	9.7
CC(C)C(c1nnnn1CC1CCCO1)N1CCN(Cc2ccc3c(c2)OCO3)CC1 (configuration not stated)	0.572	-11.1	0.8	83.3*	-1.43	16.4
Cc1nc2ccccc2c(=O)n1NC(=O)/C=C/c1ccccc1Cl	-3.46	-6.5	0.9	68.5*	-0.554	8.2
COc1cccc(N2C(=O)C(c3ccccc3)=C(c3nc4ccccc4s3)C2NC(C)=O)c1 (configuration not stated)	-1.68	70.5*	0.9	25.9	x	14.2
SMILES	KCC2 mod	WT yeast gro inh	Diaph act CS	L major viab	ROMK primary	Diaph inh CS
COc1ccc(Nc2nc(-c3ccccc3)c3ccccc3n2)cc1	0.13	64.0*	0.8	34.4	-0.947	18.8
N#CC1=C(N)OC2=C(CC/C2=C\c2ccccc2)C1c1ccccc1 (configuration not stated)	x	4.8	0.9	100.5*	x	7.1
Fc1cccc(Cc2noc(CN3CCCCC3CCc3ccccn3)n2)c1 (configuration not stated)	-0.352	9.9	1	12.1	0.255	1.3
COc1cc(OC)c(OC)cc1CNCCSc1nnnn1C	0.273	0.2	0.9	1.1	0.407	10.2
S=c1[nH]ncn1/N=C/c1ccc(Br)cc1	-0.0253	2.9	0.6	-8.5	x	41.8
Cc1nc2ccc(NC(=O)Cc3cccc(F)c3)cc2s1	-0.166	46.8	0.9	62.2*	-1.34	11.2
O=C(NNC(=O)c1csc(-c2cccnc2)n1)c1ccccc1	1.06	x	x	x	-0.896	x
CNc1ncc(C(=O)c2ccc(Br)cc2)s1	-0.863	13.8	1	1.9	-0.444	-0.3
COc1ccc2cc(C(c3nnnn3C3CCCCC3)N3CCCCCC3)c3nnnn3c2c1 (configuration not stated)	-0.778	x	x	21.1	x	x
COc1ccc(Cl)cc1CN1CCN(c2nc(C)cc(C)c2C#N)CC1	x	32.7	0.9	7.1	-1.8	13.0
COc1cc2c(cc1OC)C1=C(C#N)CCC(=NC(=O)c3ccco3)N1CC2	0.705	4.5	1.1	-10.8	0.863	-5.6
Clc1ccc(-c2nnc(COc3ncnc4ccccc34)o2)cc1	-0.617	14.0	0.8	-9.9	-0.091	15.6
CCNc1nc(CC)nc2c1oc1ccccc12	-0.434	18.7	0.9	56.6*	x	7.3
COc1ccc(CCNC2CC(=O)N(C3CCCCC3)C2=O)cc1OC (configuration not stated)	0.758	-7.6	0.9	-5.2	0.258	14.1
O=C(Nc1ccc2c(c1)OCO2)N1CCN(c2ncc(C(F)(F)F)cc2Cl)CC1	-0.555	18.1	0.7	68.1*	-0.768	25.3
Cc1ccc(C)c(N(C(=O)Cc2cccs2)C(C(=O)NC2CCCC2)c2ccc(C)o2)c1 (configuration not stated)	x	5.3	0.8	-2.4	x	19.2
CCCn1ncc(CN2CCN(CCc3ccccc3)C(CCO)C2)c1C (configuration not stated)	-0.313	3.2	1	60.0*	0.515	-2.1
CC(=O)n1nc(-c2ccc(C)cc2)nc1NCc1ccc(F)cc1	0.526	5.2	0.9	2.7	-0.509	6.6
